The text below walks through data of ChEMBL document CHEMBL1641494, “Modulation of PPAR subtype selectivity. Part 2: Transforming PPARα/γ dual agonist into α selective PPAR agonist through bioisosteric modification” (Bioorg Med Chem Lett, 2011).

Active and inactive are the calls of the source. The calls are words filed in the database; no cut-off is given here.

Data set [1] has as its target T1, Peroxisome proliferator-activated receptor alpha (Homo sapiens) (UniProt Q07869).
T1 sequence (whole entry): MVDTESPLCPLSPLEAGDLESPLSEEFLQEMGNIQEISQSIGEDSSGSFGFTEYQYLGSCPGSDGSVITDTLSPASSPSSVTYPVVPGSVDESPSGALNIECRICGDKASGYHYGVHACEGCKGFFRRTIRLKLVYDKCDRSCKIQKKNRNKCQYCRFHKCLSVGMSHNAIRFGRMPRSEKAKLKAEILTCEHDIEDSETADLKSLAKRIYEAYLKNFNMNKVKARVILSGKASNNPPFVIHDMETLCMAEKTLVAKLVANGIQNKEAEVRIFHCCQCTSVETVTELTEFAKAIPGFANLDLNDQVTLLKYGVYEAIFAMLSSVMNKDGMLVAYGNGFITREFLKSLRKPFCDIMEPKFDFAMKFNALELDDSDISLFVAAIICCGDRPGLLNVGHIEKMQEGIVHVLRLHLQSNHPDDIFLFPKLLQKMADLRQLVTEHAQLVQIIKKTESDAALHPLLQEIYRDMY
The data set can be described thus: Agonist activity at human PPARalpha in human HepG2 cells co-transfected with PPRE3-TK-luc assessed as induction of transactivation activity at 10 uM by luciferase reporter gene assay relative to control. The format is functional, cell-based. The procedure, abridged:
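HepG2 cells were transfected with pSG5 vector carrying human PPARα cDNA and co-transfected with PPRE3-TK-luc. Firefly luciferase was read and normalised to β-galactosidase activity measured in an ELISA reader. Compound was tested at 10 µM. Results are expressed as fold induction versus vehicle (1% DMSO).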
(A reporter such as luciferase makes a cellular process visible.)

Data set [2] has as its system Mus musculus. Put plainly: Antihyperglycemic activity in db/db mouse assessed as reduction of serum glucose level at 30 mg/kg, po qd for 7 days relative to control. The format is functional. Details: scale not given: the % may be the effect or the level left. Summed up: (§1)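 Male db/db mice aged 6–8 weeks were dosed orally once daily for 7 days. Serum triglycerides and glucose were then measured. Results are expressed as % change versus vehicle-treated controls (n = 6).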

The nature of data set [3]: Half life in Wistar rat at 30 mg/kg, po. The format is ADME, organism-based. Further details: dose 30 mg/kg, route oral. The note with it: in vivo. Summed up:
(§2)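 Single oral dose of 30 mpk to fasted male Wistar rats (n = 6). Plasma concentrations were measured by LC–MS, and Tmax, Cmax, T1/2 and AUC(0–∞) were derived. Values are given as mean ± SD.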

Data set [4] has as its system Rattus norvegicus. Put plainly: Antihyperlipidemic activity in Sprague-Dawley rat assessed as reduction of serum total cholesterol level at 30 mg/kg, po qd for 14 days relative to control. Further details: scale not given: the % may be the effect or the level left. The format is functional. The procedure, abridged:
(§3)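 Male Sprague–Dawley rats were fed a high-cholesterol diet for 15 days, then given vehicle or compound by oral gavage once daily for 14 days. Serum TG, total cholesterol, LDL-C and HDL-C were measured. Results are expressed as % change versus vehicle (n = 9).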

Data set [5] relates to Rattus norvegicus. Put plainly: Antihyperlipidemic activity in Sprague-Dawley rat assessed as reduction of serum LDL-cholesterol level at 30 mg/kg, po qd for 14 days relative to control. The data set is classed as functional. Details: scale not given: the % may be the effect or the level left. The procedure, abridged:
as §3

Data set [6] deals with Mus musculus. Put plainly: Antihyperlipidemic activity in db/db mouse assessed as reduction of serum triglycerides level at 30 mg/kg, po qd for 7 days relative to control. The data set is classed as functional. Further details: scale not given: the % may be the effect or the level left. Summed up: as §1
The test system of data set [7] is Rattus norvegicus. The data set can be described thus: Antihyperlipidemic activity in Sprague-Dawley rat assessed as increase of serum HDL-cholesterol level at 30 mg/kg, po qd for 14 days relative to control. The format is functional. Summed up:
as §3

The test system of data set [8] is Rattus norvegicus. Put plainly: Antihyperlipidemic activity in Sprague-Dawley rat assessed as reduction of serum triglycerides level at 30 mg/kg, po qd for 14 days relative to control. The format is functional. Details: scale not given: the % may be the effect or the level left. Summed up: as §3
Data set [9] is described as follows: Tmax in Wistar rat at 30 mg/kg, po. Further details: dose 30 mg/kg, route oral. As to conditions: in vivo. The data set is classed as ADME, organism-based. The procedure, abridged: as §2
Data set [10] in a line: AUC (0 to infinity) in Wistar rat at 30 mg/kg, po. Details: time infinity, dose 30 mg/kg, route oral. The data set is classed as ADME, organism-based. As to conditions: plasma. Summed up:
as §2

For data set [11], the system named is Mus musculus. Put plainly: Antihyperglycemic activity in db/db mouse assessed as reduction of serum glucose level at 3 mg/kg, po qd for 7 days relative to control. The data set is classed as functional. Details: scale not given: the % may be the effect or the level left. The procedure, abridged: as §1
Data set [12] deals with Mus musculus. The data set can be described thus: Antihyperlipidemic activity in db/db mouse assessed as reduction of serum triglycerides level at 3 mg/kg, po qd for 7 days relative to control. The data set is classed as functional. Details: scale not given: the % may be the effect or the level left. The procedure, abridged:
as §1

For data set [13], the system named is Rattus norvegicus. The data set can be described thus: Antihyperlipidemic activity in Sprague-Dawley rat assessed as reduction of serum triglycerides level at 3 mg/kg, po qd for 14 days relative to control. The format is functional. Further details: scale not given: the % may be the effect or the level left. Summed up: as §3
In data set [14] the test system is Rattus norvegicus. The data set can be described thus: Antihyperlipidemic activity in Sprague-Dawley rat assessed as reduction of serum LDL-cholesterol level at 3 mg/kg, po qd for 14 days relative to control. The data set is classed as functional. Details: scale not given: the % may be the effect or the level left. The procedure, abridged: as §3
The nature of data set [15]: Cmax in Wistar rat at 30 mg/kg, po. The format is ADME, organism-based. Further details: dose 30 mg/kg, route oral. As to conditions: in vivo. Summed up: as §2
The subject of data set [16] is Rattus norvegicus. Put plainly: Antihyperlipidemic activity in Sprague-Dawley rat assessed as reduction of serum total cholesterol level at 3 mg/kg, po qd for 14 days relative to control. The format is functional. Details: scale not given: the % may be the effect or the level left. Summed up:
as §3

The subject of data set [17] is Rattus norvegicus. Put plainly: Antihyperlipidemic activity in Sprague-Dawley rat assessed as increase of serum HDL-cholesterol level at 3 mg/kg, po qd for 14 days relative to control. The data set is classed as functional. Summed up:
as §3

Turning to `C/C(=N\OCCOc1ccc(C[C@H]2CO[C@@](C)(C(=O)O)OC2)cc1)c1ccccc1`, the fold change (FC) in data set [1] is 10.8.
On the same count and under the same terms, the figure for `C/C(=N\OCCOc1ccc(C[C@H]2CO[C@@](C)(C(=O)O)OC2)cc1)c1ccc(C(F)(F)F)cc1` is 5.79.
`C/C(=N\OCCOc1ccc(C[C@H]2CO[C@@](C)(C(=O)O)OC2)cc1)c1ccc(C)cc1`: the fold change (FC) in data set [1] came to 10.8.
The same measure, in the same setting: the value for `C/C(=N\OCCOc1ccc(C[C@H]2CO[C@@](C)(C(=O)O)OC2)cc1)c1ccc(F)cc1` was 10.5; that for `COc1ccc(/C(C)=N/OCCOc2ccc(C[C@H]3CO[C@@](C)(C(=O)O)OC3)cc2)cc1OC` was 3.61.
Still for that read-out and setting: the figure for `C/C(=N\OCCOc1ccc(C[C@H]2CO[C@@](C)(C(=O)O)OC2)cc1)c1ccc(S(C)(=O)=O)cc1` is 1.37; for `C/C(=N\OCCOc1ccc(C[C@H]2CO[C@@](C)(C(=O)O)OC2)cc1)c1ccc2ccccc2c1` it is 1.76.
Still for that read-out and setting: the figure for `C/C(=N\OCCOc1ccc(C[C@H]2CO[C@@](C)(C(=O)O)OC2)cc1)c1ccc(OC(F)(F)F)cc1` is 3.48.
A word on the half-life: it is the time in which the quantity being followed falls by half. Usually Tmax stands for the time from dosing to the highest level. On to `Cc1ccc(-c2nc(CCCC[C@H]3CO[C@@](C)(C(=O)O)OC3)c(C)o2)cc1`, for which the Activity in the data set on Mus musculus [2] is reported as -43%; in the data set on Rattus norvegicus [4], -49%; in the data set with Rattus norvegicus [5] it was -58%; in the data set on Mus musculus [6], -54%; with Rattus norvegicus [7] it was 62%; in the data set on Rattus norvegicus [8], -51%. The fold change (FC) in data set [1] amounted to 12.7. This compound also showed a half-life in data set [3] of 119 min. Besides, in data set [9], the Tmax was 39 min.
As for `CN(CCOc1ccc(CC2SC(=O)NC2=O)cc1)c1ccccn1` (configuration not stated), the “fold change (FC)” value in [1] was “inactive”.
For `C/C(=N\OCCOc1ccc(C[C@H]2CO[C@@](C)(C(=O)O)OC2)cc1)c1ccc2c(c1)CCCC2`, the fold change (FC) in [1] amounted to 1.63.
Regarding `C/C(=N\OCCOc1ccc(C[C@H]2CO[C@@](C)(C(=O)O)OC2)cc1)c1cccnc1`, in data set [1], the fold change (FC) came out at 2.36.
For orientation: AUC(0-inf) means the area under the concentration-time curve extrapolated to infinity. As usually defined, the Cmax is the peak of the concentration-time curve. `COc1ccc(/C(C)=N/OCCOc2ccc(C[C@H]3CO[C@@](C)(C(=O)O)OC3)cc2)cc1`: the AUC(0-inf) in data set [10] amounted to 1420 ng·h/mL. The fold change (FC) in data set [1] came out at 15. Besides, in data set [3], the half-life is 838 min. Further, the Activity with Mus musculus [11] was -45%; in the data set on Mus musculus [12] it was -53%; in the data set on Rattus norvegicus [13] it was -54%; in the data set on Rattus norvegicus [14], -68%; with Rattus norvegicus [16] it was -56%; in the data set with Rattus norvegicus [17], 68%. In addition, in [9], the Tmax was determined as 36.6 min. The compound further had a Cmax in data set [15] of 120 ng/mL.
On to `Cc1ccc(-c2nc(COc3ccc(C[C@H]4CO[C@@](C)(C(=O)O)OC4)cc3)c(C)o2)cc1`, for which the fold change (FC) in [1] came out at 14.7.
